Key:
[1] = target: T1, Adenosine receptor A3 (Homo sapiens, UniProt P0DMS8); test: Displacement of [3H]PSB11 from human A3 adenosine receptor expressed in CHO cell membranes measured after 2 hrs by scintillation spectrometric method
T1 sequence (P0DMS8 whole entry): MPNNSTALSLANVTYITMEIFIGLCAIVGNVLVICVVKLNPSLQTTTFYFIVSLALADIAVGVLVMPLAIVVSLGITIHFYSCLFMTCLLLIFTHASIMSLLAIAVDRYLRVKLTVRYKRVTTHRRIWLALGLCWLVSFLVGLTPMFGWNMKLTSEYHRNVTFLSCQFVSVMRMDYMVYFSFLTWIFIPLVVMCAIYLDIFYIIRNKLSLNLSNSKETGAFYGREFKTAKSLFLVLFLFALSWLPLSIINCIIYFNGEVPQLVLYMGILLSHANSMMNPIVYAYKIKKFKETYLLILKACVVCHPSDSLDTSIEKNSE

[2] = target: T2, Adenosine receptor A3 (Homo sapiens, UniProt P0DMS8, Y265F); test: Displacement of [3H]PSB11 from human A3 adenosine receptor Y265F (7.36) mutant transiently expressed in CHOK1 cell membranes measured after 2 hrs by scintillation spectrometric method
T2 sequence (P0DMS8 whole entry): T1 sequence (P0DMS8 whole entry)
Summary of the method: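 Membranes (15 µg) in 50 mM Tris-HCl, 5 mM MgCl2, 0.01% CHAPS, 1 mM EDTA, pH 7.4. Six competitor concentrations with ~10 nM [3H]PSB-11, 2 h at 25 °C. NSB from 100 µM NECA; filtration and scintillation counting; one-site fit. Three experiments, duplicate.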

[3] = target: Adenosine receptor A2a (Homo sapiens, UniProt P29274); test: Displacement of [3H]ZM241385 from human A2A adenosine receptor expressed in HEK293 cell membranes measured after 2 hrs by scintillation spectrometric method
[4] = target: T3, Adenosine receptor A1 (Homo sapiens, UniProt P30542); test: Displacement of [3H]DPCPX from human A1 adenosine receptor expressed in CHO cell membranes measured after 2 hrs by scintillation spectrometric method
T3 sequence (P30542 whole entry): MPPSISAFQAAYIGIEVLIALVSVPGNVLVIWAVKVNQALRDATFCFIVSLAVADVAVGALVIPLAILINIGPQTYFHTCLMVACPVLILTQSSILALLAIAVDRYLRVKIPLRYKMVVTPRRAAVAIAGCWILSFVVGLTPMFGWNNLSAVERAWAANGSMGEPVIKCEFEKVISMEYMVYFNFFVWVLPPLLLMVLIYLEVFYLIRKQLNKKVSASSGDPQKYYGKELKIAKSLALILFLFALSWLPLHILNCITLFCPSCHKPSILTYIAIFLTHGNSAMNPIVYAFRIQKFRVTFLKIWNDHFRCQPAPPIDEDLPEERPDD

Chain of Adenosine receptor A2a (P29274 whole entry): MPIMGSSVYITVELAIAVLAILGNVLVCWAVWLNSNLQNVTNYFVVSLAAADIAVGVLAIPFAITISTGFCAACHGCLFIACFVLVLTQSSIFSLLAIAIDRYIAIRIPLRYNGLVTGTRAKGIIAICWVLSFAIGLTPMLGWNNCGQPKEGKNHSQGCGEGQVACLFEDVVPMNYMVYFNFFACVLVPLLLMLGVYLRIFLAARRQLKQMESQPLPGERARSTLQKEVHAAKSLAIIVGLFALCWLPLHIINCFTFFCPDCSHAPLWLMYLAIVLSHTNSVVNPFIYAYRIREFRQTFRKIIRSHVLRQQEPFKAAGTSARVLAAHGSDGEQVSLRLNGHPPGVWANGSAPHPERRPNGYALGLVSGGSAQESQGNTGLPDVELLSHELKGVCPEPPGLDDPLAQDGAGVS

SMILES | Ki [1] | also measured
CCCn1c(=O)c2c(nc3cc(OC)ccn32)n(CCCOC(=O)c2ccc(S(=O)(=O)F)cc2)c1=O | 20 nM | –
CCCn1c(=O)c2c(nc3cc(OC)ccn32)n(CCCCOC(=O)c2ccc(S(=O)(=O)F)cc2)c1=O | 32 nM | –
CCCn1c(=O)c2c(nc3cc(OC)ccn32)n(CCCOC(=O)c2cccc(S(=O)(=O)F)c2)c1=O | 100 nM | –
CCCn1c(=O)c2c(nc3cc(OC)ccn32)n(CCOC(=O)c2ccc(S(=O)(=O)F)cc2)c1=O | 200 nM | –
CCCn1c(=O)c2c(nc3cc(OC)ccn32)n(CCCNC(=O)c2cccc(S(=O)(=O)F)c2)c1=O | 32 nM | –
CCCn1c(=O)c2c(nc3cc(OC)ccn32)n(CCCCNC(=O)c2cccc(S(=O)(=O)F)c2)c1=O | 158 nM | –
CCCn1c(=O)c2c(nc3cc(OC)ccn32)n(CCCCOC(=O)c2cccc(S(=O)(=O)F)c2)c1=O | 79 nM | –
CCCn1c(=O)c2c(nc3cc(OC)ccn32)n(CCCNC(=O)c2ccc(S(C)(=O)=O)cc2)c1=O | – | IC50 [2]: 794 nM; Ki [3]: 6.31 µM; Ki [4]: 15.8 µM
CCCn1c(=O)c2c(nc3cc(OC)ccn32)n(CCCNC(=O)c2ccc(S(=O)(=O)F)cc2)c1=O | – | Ki [3]: 1.26 µM; Ki [4]: 0.794 µM
CCCn1c(=O)c2c(nc3cc(OC)ccn32)n(CCCCNC(=O)c2ccc(S(=O)(=O)F)cc2)c1=O | 32 nM | –
CCCn1c(=O)c2c(nc3cc(OC)ccn32)n(CCOC(=O)c2cccc(S(=O)(=O)F)c2)c1=O | 398 nM | –

Reference: BindingDB's records for doi:10.1021/acs.jmedchem.8b02026 (Leiden University, 2019)
